Measurements published in ChEMBL document CHEMBL1134050, “Phenyl benzenesulfonamides are novel and selective 5-HT6 antagonists: identification of N-(2,5-dibromo-3-fluorophenyl)-4-methoxy-3-piperazin-1-ylbenzenesulfonamide (SB-357134)” (Bioorg Med Chem Lett, 2001).

How the values were obtained:
[1] = species: Rattus norvegicus; assay: Blood: Brain distribution ratio is determined in rat; assay type: ADME, organism-based
Summary of the method: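 Rats received iv infusion for 8 h, and the brain:blood ratio was taken at steady state.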

[2] = biological target: 5-hydroxytryptamine receptor 1D (Homo sapiens, UniProt P28221); assay: Compound was evaluated for binding affinity against human cloned 5-hydroxytryptamine 1D receptor in CHO cells using [3H]5-HT as the radioligand; assay type: cell-based
Sequence of 5-hydroxytryptamine receptor 1D (P28221 whole entry): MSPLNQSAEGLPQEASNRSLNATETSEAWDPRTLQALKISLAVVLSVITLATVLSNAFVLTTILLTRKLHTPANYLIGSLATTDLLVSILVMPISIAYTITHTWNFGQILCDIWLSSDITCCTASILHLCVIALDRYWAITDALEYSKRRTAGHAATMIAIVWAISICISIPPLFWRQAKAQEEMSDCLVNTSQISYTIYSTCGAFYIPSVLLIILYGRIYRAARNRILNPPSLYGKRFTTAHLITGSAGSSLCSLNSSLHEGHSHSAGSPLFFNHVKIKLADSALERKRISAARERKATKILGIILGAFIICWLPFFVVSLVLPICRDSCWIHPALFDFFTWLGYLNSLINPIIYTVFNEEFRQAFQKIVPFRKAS

[3] = biological target: T1, 5-hydroxytryptamine receptor 1F (Homo sapiens, UniProt P30939); assay: Compound was evaluated for binding affinity against human cloned 5-hydroxytryptamine 1F receptor in CHO cells using [3H]-5-HT as the radioligand; assay type: cell-based
T1 sequence (P30939 whole entry): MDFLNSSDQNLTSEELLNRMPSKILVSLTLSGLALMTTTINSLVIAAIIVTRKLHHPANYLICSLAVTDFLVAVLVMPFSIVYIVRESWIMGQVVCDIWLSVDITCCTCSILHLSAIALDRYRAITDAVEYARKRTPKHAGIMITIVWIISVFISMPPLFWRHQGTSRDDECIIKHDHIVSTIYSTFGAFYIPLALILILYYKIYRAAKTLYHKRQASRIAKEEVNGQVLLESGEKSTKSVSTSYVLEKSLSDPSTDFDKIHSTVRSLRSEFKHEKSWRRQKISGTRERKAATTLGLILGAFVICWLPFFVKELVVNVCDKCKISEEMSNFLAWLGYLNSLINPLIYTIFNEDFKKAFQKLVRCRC

[4] = Bioavailability in rat (dose 3 mg/kg in 1% methylcellulose ); assay type: ADME, organism-based; conditions: in vivo
Summary of the method: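 Oral suspension dose of 3 mg/kg in 1% methylcellulose (v/v) aq to rats (n=3). Blood levels were measured by LC/MS/MS to derive AUC/dose and bioavailability.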

[5] = biological target: 5-hydroxytryptamine receptor 1B (Homo sapiens, UniProt P28222); assay: Compound was evaluated for binding affinity against human cloned 5-hydroxytryptamine 1B receptor in CHO cells using [3H]5-HT as the radioligand; assay type: cell-based
Sequence of 5-hydroxytryptamine receptor 1B (P28222 whole entry): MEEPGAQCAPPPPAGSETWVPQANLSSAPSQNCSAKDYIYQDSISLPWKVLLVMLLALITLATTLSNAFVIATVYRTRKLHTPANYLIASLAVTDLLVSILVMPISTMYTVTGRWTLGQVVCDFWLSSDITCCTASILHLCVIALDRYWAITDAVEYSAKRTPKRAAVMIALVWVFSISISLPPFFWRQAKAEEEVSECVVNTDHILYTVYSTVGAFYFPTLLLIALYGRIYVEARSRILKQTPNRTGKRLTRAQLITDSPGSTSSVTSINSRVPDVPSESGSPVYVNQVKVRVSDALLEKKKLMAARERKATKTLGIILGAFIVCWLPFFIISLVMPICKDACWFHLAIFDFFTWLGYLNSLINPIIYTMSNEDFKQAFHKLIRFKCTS
Summary of the method: (§1)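 Radioligand binding to human cloned receptors: 5-HT1A in HEK 293 cells with [3H]-8-OH-DPAT; 5-HT1B and 5-HT1E in CHO cells with [3H]-5-HT; 5-HT2B in HEK 293 cells with [3H]-5-HT; D2 and D3 in CHO cells with [125I]-iodosulpride. Values are the mean of at least two determinations, each within 0.2 log unit of the mean.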

[6] = biological target: 5-hydroxytryptamine receptor 2B (Homo sapiens, UniProt P41595); assay: Compound was evaluated for binding affinity against human cloned 5-HT2B receptor in HEK 293 cells using [3H]5-HT as the radioligand; assay type: cell-based, HEK293; summary of the method: as §1
Sequence of 5-hydroxytryptamine receptor 2B (P41595 whole entry): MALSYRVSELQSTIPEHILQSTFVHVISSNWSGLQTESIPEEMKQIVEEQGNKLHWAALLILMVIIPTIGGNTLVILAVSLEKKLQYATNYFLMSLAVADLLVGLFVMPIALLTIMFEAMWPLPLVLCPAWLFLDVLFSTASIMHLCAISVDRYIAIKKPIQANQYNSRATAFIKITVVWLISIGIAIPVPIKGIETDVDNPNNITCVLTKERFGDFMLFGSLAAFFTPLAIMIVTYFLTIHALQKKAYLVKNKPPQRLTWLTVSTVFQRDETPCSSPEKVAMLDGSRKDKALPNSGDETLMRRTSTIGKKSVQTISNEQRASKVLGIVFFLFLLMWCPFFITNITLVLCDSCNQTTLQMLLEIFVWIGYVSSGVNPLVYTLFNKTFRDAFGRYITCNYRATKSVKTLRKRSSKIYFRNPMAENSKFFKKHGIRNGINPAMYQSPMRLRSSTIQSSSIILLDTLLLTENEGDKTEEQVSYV

[7] = biological target: 5-hydroxytryptamine receptor 4 (Homo sapiens, UniProt Q13639); assay: Compound was evaluated for the binding affinity against human cloned 5-hydroxytryptamine 4 receptor in HeLa cells using [3H]-LSD as the radioligand; assay type: cell-based
Sequence of 5-hydroxytryptamine receptor 4 (Q13639 whole entry): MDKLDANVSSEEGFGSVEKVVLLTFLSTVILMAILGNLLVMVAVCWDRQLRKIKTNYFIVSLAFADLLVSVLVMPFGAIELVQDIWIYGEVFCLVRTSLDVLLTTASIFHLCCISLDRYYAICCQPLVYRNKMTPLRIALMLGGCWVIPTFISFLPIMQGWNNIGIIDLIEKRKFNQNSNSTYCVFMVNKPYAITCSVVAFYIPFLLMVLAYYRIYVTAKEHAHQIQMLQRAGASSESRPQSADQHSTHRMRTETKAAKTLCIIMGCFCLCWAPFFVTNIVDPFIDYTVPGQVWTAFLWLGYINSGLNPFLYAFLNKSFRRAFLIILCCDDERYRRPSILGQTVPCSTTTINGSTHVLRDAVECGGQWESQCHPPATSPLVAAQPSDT

[8] = biological target: 5-hydroxytryptamine receptor 2A (Homo sapiens, UniProt P28223); assay: Compound was evaluated for binding affinity against human cloned 5-hydroxytryptamine 2A receptor in HEK 293 cells using [3H]ketanserin as the radioligand; assay type: cell-based, HEK293
Sequence of 5-hydroxytryptamine receptor 2A (P28223 whole entry): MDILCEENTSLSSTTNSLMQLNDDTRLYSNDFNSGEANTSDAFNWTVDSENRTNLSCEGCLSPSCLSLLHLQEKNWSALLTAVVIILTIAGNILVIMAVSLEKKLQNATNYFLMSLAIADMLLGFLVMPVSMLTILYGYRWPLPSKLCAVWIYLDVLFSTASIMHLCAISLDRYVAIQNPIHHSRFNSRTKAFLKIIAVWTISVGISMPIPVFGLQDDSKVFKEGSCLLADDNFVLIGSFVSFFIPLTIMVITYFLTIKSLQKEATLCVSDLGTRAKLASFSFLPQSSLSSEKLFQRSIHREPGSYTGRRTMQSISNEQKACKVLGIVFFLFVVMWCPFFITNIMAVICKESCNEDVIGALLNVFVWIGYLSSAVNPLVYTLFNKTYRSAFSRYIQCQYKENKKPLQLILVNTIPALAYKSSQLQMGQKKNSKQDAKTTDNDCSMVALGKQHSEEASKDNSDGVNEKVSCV

[9] = biological target: 5-hydroxytryptamine receptor 1E (Homo sapiens, UniProt P28566); assay: Compound was evaluated for binding affinity against human cloned 5-hydroxytryptamine 1E receptor in CHO cells using [3H]5-HT as the radioligand; assay type: cell-based; summary of the method: as §1
Sequence of 5-hydroxytryptamine receptor 1E (P28566 whole entry): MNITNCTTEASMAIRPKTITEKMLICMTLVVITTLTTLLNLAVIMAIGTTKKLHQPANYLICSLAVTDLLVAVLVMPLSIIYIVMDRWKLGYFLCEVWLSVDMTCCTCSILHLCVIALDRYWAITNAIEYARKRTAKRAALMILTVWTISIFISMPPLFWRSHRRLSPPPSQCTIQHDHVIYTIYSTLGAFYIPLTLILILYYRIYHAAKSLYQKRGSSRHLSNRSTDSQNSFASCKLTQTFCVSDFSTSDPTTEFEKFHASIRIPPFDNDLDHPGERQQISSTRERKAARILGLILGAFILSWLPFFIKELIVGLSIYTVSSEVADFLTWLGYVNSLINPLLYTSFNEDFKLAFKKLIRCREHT

[10] = biological target: T2, 5-hydroxytryptamine receptor 1A (Homo sapiens, UniProt P08908); assay: Compound was evaluated for binding affinity against human cloned 5-hydroxytryptamine 1A receptor in HEK 293 cells using [3H]8-OH-DPAT as the radioligand; assay type: cell-based, HEK293; summary of the method: as §1
T2 sequence (P08908 whole entry): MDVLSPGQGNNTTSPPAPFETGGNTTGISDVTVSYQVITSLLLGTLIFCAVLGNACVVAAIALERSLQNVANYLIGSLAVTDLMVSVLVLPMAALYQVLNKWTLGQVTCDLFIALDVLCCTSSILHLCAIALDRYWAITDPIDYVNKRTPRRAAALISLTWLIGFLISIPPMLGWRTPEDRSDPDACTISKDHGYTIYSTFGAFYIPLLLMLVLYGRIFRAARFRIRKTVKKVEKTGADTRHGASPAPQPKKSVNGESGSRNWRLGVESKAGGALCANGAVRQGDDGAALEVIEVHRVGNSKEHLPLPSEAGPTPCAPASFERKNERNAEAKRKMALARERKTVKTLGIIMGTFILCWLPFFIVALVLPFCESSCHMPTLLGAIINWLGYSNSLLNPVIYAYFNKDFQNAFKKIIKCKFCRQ

[11] = biological target: T3, 5-hydroxytryptamine receptor 2C (Homo sapiens, UniProt P28335); assay: Compound was evaluated for binding affinity against human cloned 5-hydroxytryptamine 2C receptor in HEK 293 cells using [3H]mesulergine as the radioligand; assay type: cell-based, HEK293
T3 sequence (P28335 whole entry): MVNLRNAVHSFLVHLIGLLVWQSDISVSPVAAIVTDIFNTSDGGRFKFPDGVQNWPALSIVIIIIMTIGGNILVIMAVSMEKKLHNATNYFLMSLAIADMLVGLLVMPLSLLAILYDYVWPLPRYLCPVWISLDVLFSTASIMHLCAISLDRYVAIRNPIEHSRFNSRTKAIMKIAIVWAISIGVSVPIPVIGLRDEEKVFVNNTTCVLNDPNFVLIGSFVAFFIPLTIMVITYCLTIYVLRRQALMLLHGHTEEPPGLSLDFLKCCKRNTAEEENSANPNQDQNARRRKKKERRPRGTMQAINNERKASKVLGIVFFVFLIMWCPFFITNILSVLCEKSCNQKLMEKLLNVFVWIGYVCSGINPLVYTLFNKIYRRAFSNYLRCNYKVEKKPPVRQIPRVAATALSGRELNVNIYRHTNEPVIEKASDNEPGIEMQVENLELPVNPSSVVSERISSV

[12] = biological target: D(2) dopamine receptor (Homo sapiens, UniProt P14416); assay: Compound was evaluated for binding affinity against Dopamine receptor D2 in CHO cells using [125I]iodosulpiride as the radioligand; assay type: cell-based; summary of the method: as §1
Sequence of D(2) dopamine receptor (P14416 whole entry): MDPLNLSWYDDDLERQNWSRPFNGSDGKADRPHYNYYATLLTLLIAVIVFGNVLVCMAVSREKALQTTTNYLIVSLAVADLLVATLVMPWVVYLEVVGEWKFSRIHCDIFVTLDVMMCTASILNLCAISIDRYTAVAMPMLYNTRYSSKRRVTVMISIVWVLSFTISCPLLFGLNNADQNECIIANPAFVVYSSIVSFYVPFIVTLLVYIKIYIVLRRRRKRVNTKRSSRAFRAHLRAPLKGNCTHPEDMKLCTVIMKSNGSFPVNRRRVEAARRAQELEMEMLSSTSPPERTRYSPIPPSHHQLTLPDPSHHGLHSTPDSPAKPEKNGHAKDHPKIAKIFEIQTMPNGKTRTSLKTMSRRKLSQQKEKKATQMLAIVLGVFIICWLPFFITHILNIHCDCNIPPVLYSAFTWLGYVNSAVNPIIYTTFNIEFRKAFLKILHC

[13] = biological target: T4, Alpha-1B adrenergic receptor (Homo sapiens, UniProt P35368); assay: Compound was evaluated for binding affinity against Alpha-1B adrenergic receptor
T4 sequence (P35368 whole entry): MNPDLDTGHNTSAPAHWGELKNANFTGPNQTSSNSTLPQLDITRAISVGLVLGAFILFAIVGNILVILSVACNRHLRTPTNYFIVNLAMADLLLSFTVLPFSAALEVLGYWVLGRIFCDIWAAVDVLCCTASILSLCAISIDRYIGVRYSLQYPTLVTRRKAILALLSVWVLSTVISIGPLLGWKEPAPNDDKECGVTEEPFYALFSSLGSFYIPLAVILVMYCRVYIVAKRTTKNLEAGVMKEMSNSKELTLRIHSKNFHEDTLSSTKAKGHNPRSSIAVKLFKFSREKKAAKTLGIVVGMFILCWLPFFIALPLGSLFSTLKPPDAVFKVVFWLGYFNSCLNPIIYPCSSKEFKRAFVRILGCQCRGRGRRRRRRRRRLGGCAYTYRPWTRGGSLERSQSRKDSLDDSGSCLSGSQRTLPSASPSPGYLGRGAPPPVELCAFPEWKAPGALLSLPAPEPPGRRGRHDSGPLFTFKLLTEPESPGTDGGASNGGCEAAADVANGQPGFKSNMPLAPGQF

[14] = Plasma Clearance measured at steady-state following iv infusion at 0.6 mg/kg/h in rats; assay type: ADME, organism-based; set-up: route intravenous; conditions: rat, 0.6 mg/kg/h infusion
[15] = biological target: 5-hydroxytryptamine receptor 6 (Homo sapiens, UniProt P50406); assay: Binding affinity against human 5-hydroxytryptamine 6 receptor
Sequence of 5-hydroxytryptamine receptor 6 (P50406 whole entry): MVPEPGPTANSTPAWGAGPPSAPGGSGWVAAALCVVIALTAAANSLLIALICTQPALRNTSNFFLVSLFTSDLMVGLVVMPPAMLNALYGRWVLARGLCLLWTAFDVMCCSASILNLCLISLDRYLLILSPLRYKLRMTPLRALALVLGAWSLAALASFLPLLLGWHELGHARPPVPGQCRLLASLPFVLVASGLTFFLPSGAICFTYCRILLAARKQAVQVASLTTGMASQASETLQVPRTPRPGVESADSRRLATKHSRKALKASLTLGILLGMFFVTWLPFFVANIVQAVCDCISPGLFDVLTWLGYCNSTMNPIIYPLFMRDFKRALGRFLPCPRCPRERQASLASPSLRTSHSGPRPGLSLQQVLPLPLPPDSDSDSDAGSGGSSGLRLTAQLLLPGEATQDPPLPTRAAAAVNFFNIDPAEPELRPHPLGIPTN

[16] = biological target: D(3) dopamine receptor (Homo sapiens, UniProt P35462); assay: Compound was evaluated for binding affinity against Dopamine receptor D3 in CHO cells using [125I]iodosulpiride as the radioligand; assay type: cell-based; summary of the method: as §1
Sequence of D(3) dopamine receptor (P35462 whole entry): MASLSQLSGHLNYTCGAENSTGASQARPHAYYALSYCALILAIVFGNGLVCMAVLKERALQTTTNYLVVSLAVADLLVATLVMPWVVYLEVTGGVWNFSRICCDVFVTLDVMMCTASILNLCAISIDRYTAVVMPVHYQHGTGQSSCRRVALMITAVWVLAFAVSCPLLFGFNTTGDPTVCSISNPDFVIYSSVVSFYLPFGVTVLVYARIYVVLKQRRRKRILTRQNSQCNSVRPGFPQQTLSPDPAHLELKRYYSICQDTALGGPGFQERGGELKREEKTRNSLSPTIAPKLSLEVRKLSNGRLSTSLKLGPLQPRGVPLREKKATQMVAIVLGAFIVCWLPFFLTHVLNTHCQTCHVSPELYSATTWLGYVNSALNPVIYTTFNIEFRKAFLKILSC

[17] = biological target: T5, 5-hydroxytryptamine receptor 7 (Homo sapiens, UniProt P34969); assay: Compound was evaluated for binding affinity against human cloned 5-hydroxytryptamine 7 receptor in HEK 293 cells using [3H]5-CT as the radioligand (n=3); assay type: cell-based, HEK293
T5 sequence (P34969 whole entry): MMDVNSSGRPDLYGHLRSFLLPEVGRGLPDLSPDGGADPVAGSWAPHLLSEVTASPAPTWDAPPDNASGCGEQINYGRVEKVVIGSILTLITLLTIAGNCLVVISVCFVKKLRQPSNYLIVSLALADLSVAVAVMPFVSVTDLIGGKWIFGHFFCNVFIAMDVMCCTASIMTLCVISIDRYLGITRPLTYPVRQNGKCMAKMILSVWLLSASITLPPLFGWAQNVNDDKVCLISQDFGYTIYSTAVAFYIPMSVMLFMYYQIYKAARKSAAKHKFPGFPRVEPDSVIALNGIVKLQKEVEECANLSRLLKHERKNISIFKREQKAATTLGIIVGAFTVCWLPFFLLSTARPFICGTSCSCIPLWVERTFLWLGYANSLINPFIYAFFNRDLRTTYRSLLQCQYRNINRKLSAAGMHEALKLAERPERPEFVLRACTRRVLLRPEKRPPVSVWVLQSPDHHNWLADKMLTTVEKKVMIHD

[18] = Bioavailability in rat (dose 10 mg/kg in 10% Encapsin and 2% DMSO p.o.); conditions: in vivo, po
[19] = biological target: T5, 5-hydroxytryptamine receptor 7; assay: Displacement of [3H]-5-CT from human 5-hydroxytryptamine 7 receptor expressed in HEK-293 cells; assay type: cell-based, HEK293
[20] = system: Rattus norvegicus; assay: Pharmacokinetic property( plasma concentration) was determined upon 10 mg/kg in 1% methylcellulose peroral administration in rats; assay type: ADME, organism-based; set-up: dose 10 mg/kg, route oral; conditions: in vivo, po
[21] = Bioavailability was determined upon 10 mg/kg in 1% methylcellulose peroral administration in rats; assay type: ADME, organism-based; conditions: rat, in vivo, po
Summary of the method: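 Rats were given 10 mg/kg orally as a suspension in 1% methylcellulose (v/v) aq (n=3). Blood drug levels were determined by LC/MS/MS, and AUC/dose and bioavailability were derived from them.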

| SMILES | Distribution ratio [1] | Ki [2] | Ki [3] | bioavailability [4] | Ki [5] | Ki [6] | Ki [7] | Ki [8] | Ki [9] | Ki [10] | Ki [11] | Ki [12] | Ki [13] | clearance [14] | Ki [15] | Ki [16] | Ki [17] | bioavailability [18] | also measured |
| --- | --- | --- | --- | --- | --- | --- | --- | --- | --- | --- | --- | --- | --- | --- | --- | --- | --- | --- | --- |
| COc1ccc(S(=O)(=O)Nc2cc(Br)ccc2Br)cc1N1CCNCC1 | 0.38 | > 1580 nM | > 10 µM | 20% | > 5.01 µM | > 3160 nM | 3.16 µM | > 10 µM | > 10 µM | > 3.16 µM | > 5010 nM | > 10 µM | > 2000 nM | 43 mL/min/kg | 1 nM | > 5.01 µM |  |  |  |
| COc1ccc(S(=O)(=O)Nc2cc(Cl)cc(Cl)c2Cl)cc1N1CCNCC1 | 0.02 | > 3160 nM | > 10 µM | > 80% | > 10 µM | 2000 nM | > 10 µM | > 10 µM | > 10 µM | 3.98 µM | 1000 nM | > 10 µM | > 3980 nM | 2 mL/min/kg | 2 nM | > 3.98 µM | 2 nM |  |  |
| COc1ccc(S(=O)(=O)Nc2cc(Br)cc(F)c2Br)cc1N1CCNCC1 |  | > 3980 nM | > 10 µM |  | > 3.98 µM | > 3980 nM | > 5.01 µM | > 7.94 µM | > 10 µM | > 6.31 µM | > 5010 nM | > 5.01 µM | > 7940 nM | 14 mL/min/kg |  | > 5.01 µM |  | 65% | Ki [19]: > 10 µM |
| COc1ccc(S(=O)(=O)Nc2cc(Cl)cc(Cl)c2)cc1N1CCNCC1 | 0.02 |  |  |  |  |  |  |  |  |  |  |  |  | 4 mL/min/kg | 0.631 nM |  |  |  | AUC [20]: 450 uM min uM-1; bioavailability [21]: 51% |
| COc1ccc(S(=O)(=O)N2CCc3ccc(I)cc32)cc1N1CCNCC1 |  | 200 nM | > 7.94 µM |  | 1.26 µM | 631 nM | 3.98 µM | > 3.98 µM | > 10 µM | 0.501 µM | 631 nM | 2.51 µM | 1000 nM |  | 0.316 nM | 1 µM | 0.316 nM |  |  |
| COc1ccc(NS(=O)(=O)c2sc3ccc(Cl)cc3c2C)cc1N1CCNCC1 |  |  |  |  |  |  |  |  |  |  |  |  |  | 8 mL/min/kg |  |  |  | 82% |  |
